For 13 compounds, inhibition in vivo and ED50 results are on record in ChEMBL document CHEMBL1124990, “Propenyl carboxamide derivatives as antagonists of platelet activating factor” (J Med Chem, 1990).

Holding throughout (assay type): functional
Assay [1] relates to Cavia porcellus. As to the kind of experiment: In vivo inhibition of the platelet activating factor-induced bronchoconstriction after 2 hr at dose 50 mg/kg administered perorally in guinea pig. The settings on record: route oral. Summed up: (§1)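 Oral dosing of 50 mg/kg, either 2 h or 6 h before iv PAF challenge (1 μg/kg), in urethane-anesthetized male Hartley guinea pigs (400–600 g). Animals were propranolol-pretreated, paralysed with succinylcholine and ventilated. Tracheal pressure change averaged over four vehicle and four drug-treated animals and reported as % inhibition.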

Assay [2] deals with Cavia porcellus. The assay can be described thus: In vivo inhibition of the platelet activating factor-induced bronchoconstriction at dose 1.0 mg/kg administered intravenous in guinea pig. The essentials: (§2)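 Male Hartley guinea pigs (400–600 g), urethane-anesthetized (2 g/kg ip), jugular cannula; propranolol given 5 min before PAF; succinylcholine (1.2 mg/kg iv) then ventilation at 40 breaths/min, 4.0 cm³ stroke. Drug or vehicle iv 1 min before PAF 1 μg/kg iv. Tracheal pressure change averaged over four control and four treated animals, expressed as % inhibition; screen at 1 mg/kg.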

For assay [3], the system named is Cavia porcellus. As to the kind of experiment: Dose that caused significant inhibition of the platelet activating factor-induced bronchoconstriction in guinea pig after intravenous administration. The note with it: read-out: ID50 (the source's name). Summed up:
as §2

Assay [4] relates to Cavia porcellus. As to the kind of experiment: Dose that caused significant inhibition of the platelet activating factor-induced bronchoconstriction in guinea pig after peroral administration. The settings on record: po, read-out: ID50 (the source's name). Summed up: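 Male Hartley guinea pigs (400–600 g), urethane-anesthetized (2 g/kg ip), jugular cannula, propranolol pretreatment, succinylcholine paralysis and ventilation. Compound or vehicle given orally 2 h before iv PAF challenge (1 μg/kg). Tracheal pressure rise averaged over four control and four dosed animals, giving % inhibition.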

Assay [5] deals with Cavia porcellus. As to the kind of experiment: In vivo inhibition of the platelet activating factor-induced bronchoconstriction after 6 hr at dose 50 mg/kg administered perorally in guinea pig. The settings on record: route oral. Summed up:
as §1

Usually inhibition in vivo stands for the relative decrease from the control value, in per cent. Read a high inhibition in vivo as a response far below the control.

On to `CCCCc1c(/C=C/C(=O)N[C@@H](C)CCCc2cccnc2)ccc2c(OC)cccc12`, for which testing at 50 mg/kg in the assay with Cavia porcellus [1] gave an inhibition in vivo of 4%. In the assay on Cavia porcellus [2], this compound showed an inhibition in vivo at 1 mg/kg of 50%. For the same compound, in the assay with Cavia porcellus [3], the ED50 stood at 1 mg/kg.

For `CCCCCc1c(/C=C/C(=O)N[C@@H](CC)CCCc2cccnc2)n(C)c2cc(OC)ccc12`, the values for the inhibition in vivo at 50 mg/kg with Cavia porcellus [1] and in the assay with Cavia porcellus [5] were 99% and 96%, respectively. The compound further showed an inhibition in vivo at 1 mg/kg with Cavia porcellus [2] of 98%. Further, the ED50 was found to be 3 mg/kg in the assay with Cavia porcellus [4] and 0.07 mg/kg in the assay with Cavia porcellus [3].

In the case of `COc1ccc(-c2c(/C=C/C(=O)N[C@@H](C)CCCc3cccnc3)ccc3cc(OC)ccc23)cc1`, the inhibition in vivo at 50 mg/kg is 79% with Cavia porcellus [1] and 55% in the assay on Cavia porcellus [5]. The same compound registered an inhibition in vivo at 1 mg/kg in the assay on Cavia porcellus [2] of 92%. Further, the ED50 stood at 12 mg/kg in the assay on Cavia porcellus [4] and 0.18 mg/kg in the assay with Cavia porcellus [3].

As to `CCCCC1=C(/C=C/C(=O)N[C@@H](C)CCCc2cccnc2)CCc2cc(OC)ccc21`, the inhibition in vivo at 50 mg/kg in the assay with Cavia porcellus [1] was found to be 50%. The same compound showed an inhibition in vivo at 1 mg/kg in the assay with Cavia porcellus [2] of 94%. The ED50 in the assay on Cavia porcellus [4] was found to be 50 mg/kg; in the assay with Cavia porcellus [3], 0.46 mg/kg.

Turning to `CCCCC/C(=C\C=C\C(=O)N[C@@H](C)CCCc1cccnc1)c1ccc(OC)cc1`, the inhibition in vivo at 50 mg/kg stood at 100% with Cavia porcellus [1] and 71% in the assay with Cavia porcellus [5]. The inhibition in vivo at 1 mg/kg in the assay on Cavia porcellus [2] came out at 99%. Moreover, the ED50 with Cavia porcellus [4] stood at 4.1 mg/kg; with Cavia porcellus [3] it was 0.05 mg/kg.

In the assay on Cavia porcellus [1], `CCCCCc1c(/C=C/C(=O)N[C@@H](C)CCCc2cccnc2)oc2cc(OC)ccc12` yielded an inhibition in vivo at 50 mg/kg of 0%. Besides, the inhibition in vivo at 1 mg/kg in the assay on Cavia porcellus [2] stood at 89%. Further, the ED50 in the assay on Cavia porcellus [3] was 0.06 mg/kg.

Regarding `CCCCCC1=C(/C=C/C(=O)N[C@@H](C)CCCc2cccnc2)Cc2cc(OC)ccc21`, the inhibition in vivo at 50 mg/kg with Cavia porcellus [1] amounted to 0%. For the same compound, testing at 1 mg/kg in the assay with Cavia porcellus [2] gave an inhibition in vivo of 96%. Also, the ED50 in the assay with Cavia porcellus [3] is 0.05 mg/kg.

For `CCCCCc1c(/C=C/C(=O)N[C@@H](C)CCCc2cccnc2)sc2cc(OC)ccc12`, the inhibition in vivo at 50 mg/kg with Cavia porcellus [1] and in the assay on Cavia porcellus [5] was 97% in each case. Moreover, the inhibition in vivo at 1 mg/kg with Cavia porcellus [2] worked out at 98%. Besides, the results for the ED50 with Cavia porcellus [4] and in the assay on Cavia porcellus [3] were 5.4 mg/kg and 0.11 mg/kg, respectively.

On to `CCCCc1c(/C=C/C(=O)N[C@@H](C)CCCc2cccnc2)ccc2cc(OC)ccc12`, for which the figures for the inhibition in vivo at 50 mg/kg with Cavia porcellus [1] and in the assay on Cavia porcellus [5] were 92% and 71%, respectively. The inhibition in vivo at 1 mg/kg with Cavia porcellus [2] turned out to be 95%. Also, the ED50 with Cavia porcellus [4] worked out at 4.2 mg/kg; in the assay on Cavia porcellus [3], 0.45 mg/kg.

Turning to `CCCCc1c(/C=C/C(=O)N[C@@H](C)CCCc2cccnc2)ccc2ccc(OC)cc12`, the inhibition in vivo at 1 mg/kg in the assay on Cavia porcellus [2] came to 0%.

`COc1ccc(C2=C(/C=C/C(=O)N[C@@H](C)CCCc3cccnc3)CCc3cc(OC)ccc32)cc1`: the inhibition in vivo at 50 mg/kg was 75% in the assay on Cavia porcellus [1] and 1% in the assay on Cavia porcellus [5]. In addition, in the assay with Cavia porcellus [2], the inhibition in vivo at 1 mg/kg was 95%. For the same compound, the ED50 in the assay with Cavia porcellus [4] worked out at 17 mg/kg; in the assay on Cavia porcellus [3] it was 0.15 mg/kg.

On to `CCCCc1c(/C=C/C(=O)N[C@@H](C)CCCc2cccnc2)cc(OC)c2ccccc12`, for which the inhibition in vivo at 50 mg/kg with Cavia porcellus [1] came out at 95%; in the assay on Cavia porcellus [5] it was 52%. In the assay on Cavia porcellus [2], this compound came in with an inhibition in vivo at 1 mg/kg of 90%. Besides, the ED50 with Cavia porcellus [4] was 2.8 mg/kg; in the assay on Cavia porcellus [3], 0.11 mg/kg.

`CCCCc1c(/C=C/C(=O)N[C@@H](C)CCCc2cccnc2)cc(OC)c2ccc(OC)cc12` came in with an inhibition in vivo at 50 mg/kg in the assay on Cavia porcellus [1] of 16%. This compound also came in with an inhibition in vivo at 1 mg/kg with Cavia porcellus [2] of 80%. Further, in the assay on Cavia porcellus [3], the ED50 is 0.44 mg/kg.
